Assay results: ChEMBL document CHEMBL4428057, “Discovery, Synthesis, and Evaluation of 2,4-Diaminoquinazolines as a Novel Class of Pancreatic β-Cell-Protective Agents against Endoplasmic Reticulum (ER) Stress” (J Med Chem, 2016)
Activity calls are given as the source filed them. The rule behind the calls is not given here.

Legend:
[1] = tested on: INS1; assay: Protection against tunicamycin induced endoplasmic reticulum stress in rat INS-1 cells assessed as increase in cell viability after 3 days by CellTiter-Glo assay; format: functional, cell-based; settings: INS1, 72 h
In short: (§1)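 INS-1 cells at 3×10^3/well (384-well) co-treated with Tm 0.1 µg/mL and compound for 72 h; CellTiter-Glo ATP luminescence. Activity is % rescue, with Tm alone = 0% and DMSO without Tm = 100%. EC50 from ten 2-fold serial dilutions by curve fit; triplicate.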

[2] = tested on: INS1; assay: Protection against tunicamycin induced endoplasmic reticulum stress in rat INS-1 cells assessed as increase in cell viability after 3 days by CellTiter-Glo assay relative to control; format: functional; in short: as §1
[3] = tested on: INS1; assay: Protection against tunicamycin induced endoplasmic reticulum stress in rat INS-1 cells assessed as increase in cell viability at 5 uM after 72 hrs by CellTiter-Glo assay; format: functional, cell-based
[4] = tested on: INS1; assay: Protection against tunicamycin induced endoplasmic reticulum stress in rat INS-1 cells assessed as increase in cell viability at 30 uM after 72 hrs by CellTiter-Glo assay; format: functional, cell-based

Compound | EC50 [1] [nM] | %max [2] [%] | Activity [3] | Activity [4]
OC[C@@H]1CCCN1c1nc(NCCc2ccccc2Cl)c2ccccc2n1 | 1440 | 50.6 | – | –
OC[C@@H]1CCCN1c1nc(NCCc2ccccc2)c2ccccc2n1 | 480 | 54.4 | – | –
COc1ccc(CNc2nc(N3CCC[C@H]3CO)nc3ccccc23)cc1OC | 1850 | 44.9 | – | –
COc1ccccc1CCNc1nc(N2CCC[C@H]2CO)nc2ccccc12 | 3560 | 56.6 | – | –
OC[C@@H]1CCCN1c1nc(NCCc2ccccc2F)c2ccccc2n1 | 1700 | 52.5 | – | –
COc1cccc(CCNc2nc(N3CCC[C@H]3CO)nc3ccccc23)c1 | 1510 | 54.9 | – | –
OC[C@@H]1CCCN1c1nc(NCCc2ccccc2Br)c2ccccc2n1 | 1880 | 39 | – | –
OC[C@@H]1CCCN1c1nc(NCCc2ccc(F)cc2)c2ccccc2n1 | 2130 | 56.2 | – | –
OC[C@@H]1CCCN1c1nc(NCCc2ccc(Cl)cc2)c2ccccc2n1 | 510 | 57.3 | – | –
OC[C@@H]1CCCN1c1nc(NCCc2cccc(F)c2)c2ccccc2n1 | 1150 | 51.3 | – | –
COc1ccc(CNc2nc(N3CCCCC3CO)nc3ccccc23)cc1OC (configuration not stated) | 3640 | 69.4 | – | –
OC[C@@H]1CCCN1c1nc(NCCc2ccc(Br)cc2)c2ccccc2n1 | 650 | 44.1 | – | –
OCC1CCCCN1c1nc(NCc2ccccc2)c2ccccc2n1 (configuration not stated) | 230 | 56.4 | – | –
Cc1ccc(CCNc2nc(N3CCC[C@H]3CO)nc3ccccc23)cc1 | 660 | 34.2 | – | –
OC[C@@H]1CCCN1c1nc(NCCc2cccc(Br)c2)c2ccccc2n1 | 780 | 53.2 | – | –
COc1ccc(CNc2nc(N3CCC[C@H]3CO)nc3ccccc23)cc1 | 4050 | 57.2 | – | –
OCC1CCCCN1c1nc(NCc2ccc(Cl)cc2)c2ccccc2n1 (configuration not stated) | 210 | 54.7 | – | –
OC[C@@H]1CCCN1c1nc(NCCc2cccc(Cl)c2)c2ccccc2n1 | 1050 | 51.5 | – | –

Compound | EC50 [1] [nM] | %max [2] [%] | Activity [3] | Activity [4]
COc1ccc(CNc2nc(N3CCCC[C@@H]3CO)nc3ccccc23)cc1 | – | – | Active | –
COc1ccc(CNc2nc(N3CCCC[C@H]3CO)nc3ccccc23)cc1 | – | – | Active | –
Nc1nnc(Sc2cc(-n3cccc3)c(Cl)cc2[N+](=O)[O-])[nH]1 | – | – | – | Active
OCC1CCCCN1c1nc(NCCc2ccccc2Br)c2ccccc2n1 (racemic) | 1410 | 44.2 | – | –
OCC1CCCCN1c1nc(NCCc2ccc(F)cc2)c2ccccc2n1 (racemic) | 310 | 47.5 | – | –
Cc1ccc(CCNc2nc(N3CCCCC3CO)nc3ccccc23)cc1 (racemic) | 140 | 33.6 | – | –
OCC1CCCCN1c1nc(NCCc2ccc(Cl)cc2)c2ccccc2n1 (racemic) | 170 | 57.6 | – | –
OCC1CCCCN1c1nc(NCCc2ccccc2F)c2ccccc2n1 (racemic) | 1460 | 60.3 | – | –
OCC1CCCCN1c1nc(NCCc2ccccc2)c2ccccc2n1 (racemic) | 360 | 55.7 | – | –
COc1cccc(CCNc2nc(N3CCCCC3CO)nc3ccccc23)c1 (racemic) | 2590 | 69.2 | – | –
OCC1CCCCN1c1nc(NCCc2cccc(Br)c2)c2ccccc2n1 (racemic) | 770 | 51.7 | – | –
OCC1CCCCN1c1nc(NCCc2cccc(Cl)c2)c2ccccc2n1 (racemic) | 790 | 46.2 | – | –
OCC1CCCCN1c1nc(NCCc2cccc(F)c2)c2ccccc2n1 (racemic) | 1880 | 57.3 | – | –
OCC1CCCCN1c1nc(NCCc2ccc(Br)cc2)c2ccccc2n1 (racemic) | 340 | 52.8 | – | –
COc1ccc(CCNc2nc(N3CCCCC3CO)nc3ccccc23)cc1 (racemic) | 310 | 58.6 | – | –
OCC1CCCCN1c1nc(NCCc2ccccc2Cl)c2ccccc2n1 (racemic) | 470 | 51.4 | – | –
COc1ccccc1CCNc1nc(N2CCCCC2CO)nc2ccccc12 (racemic) | 1600 | 46.9 | – | –
